Measured values: ChEMBL document CHEMBL4680082 (J Med Chem, 2016)
Where “and” joins values, the source holds several entries; their conditions need not be identical. Equal values may be shown once. Calls of active or inactive are those of the source. No cut-off for these calls is given here.

Tests used:
[1] = biological target: T1, 5-hydroxytryptamine receptor 2B (Homo sapiens, UniProt P41595)
[2] = biological target: T2, 5-hydroxytryptamine receptor 2C (Homo sapiens) (UniProt P28335); test: Agonist activity at human 5-HT2C INI receptor expressed in human Flp-In-293 cells assessed as increase in [3H]myo-inositol accumulation at 1 uM after 30 hrs; assay type: functional, cell-based; settings: filed as partial agonist
T2 sequence (whole entry): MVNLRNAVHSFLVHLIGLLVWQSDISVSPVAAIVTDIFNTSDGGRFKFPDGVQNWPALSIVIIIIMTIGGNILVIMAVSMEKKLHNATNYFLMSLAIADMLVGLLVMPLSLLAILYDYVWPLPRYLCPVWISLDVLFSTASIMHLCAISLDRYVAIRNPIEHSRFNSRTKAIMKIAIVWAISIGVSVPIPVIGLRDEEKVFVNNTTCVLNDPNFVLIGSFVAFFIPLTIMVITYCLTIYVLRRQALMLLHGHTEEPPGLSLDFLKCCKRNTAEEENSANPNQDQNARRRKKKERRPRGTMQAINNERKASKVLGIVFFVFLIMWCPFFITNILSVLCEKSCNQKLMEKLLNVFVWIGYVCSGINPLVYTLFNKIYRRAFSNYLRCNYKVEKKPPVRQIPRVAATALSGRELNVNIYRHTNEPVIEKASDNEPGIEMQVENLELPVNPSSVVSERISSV
Outline: (§1)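 PI hydrolysis: Flp-In-293 5-HT2C INI cells, 25,000/well, labelled 16-18 h with [3H]-myo-inositol (2 µCi/well) in inositol-free DMEM, washed. Drug (1 µM) in HBSS/HEPES pH 7.4 buffer for the indicated times (5 min to 40 h). LiCl (15 mM final) added 2 h before lysis with cold 50 mM formic acid at 4 °C overnight. [3H]-inositol phosphates captured on yttrium silicate beads and counted as CPM.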

[3] = biological target: T1, 5-hydroxytryptamine receptor 2B; test: Agonist activity at human 5-HT2B receptor expressed in human Flp-In-293 cells assessed as induction of calcium flux incubated for 1 hr by Fluo-4 direct dye based FLIPR assay relative to 5-HT; assay type: functional, cell-based; settings: filed as agonist
[4] = biological target: T2, 5-hydroxytryptamine receptor 2C (Homo sapiens); test: Agonist activity at human 5-HT2C receptor expressed in human Flp-In-293 cells assessed as induction of calcium flux incubated for 1 hr by Fluo-4 direct dye based FLIPR assay relative to 5-HT; assay type: functional, cell-based; settings: filed as partial agonist
[5] = biological target: T2, 5-hydroxytryptamine receptor 2C (Homo sapiens); test: Induction of Gq-mediated receptor desensitization at human 5-HT2C INI receptor expressed in human Flp-In-293 cells assessed as reduction in Emax for [3H]myo-inositol accumulation at 1 uM after 20 hrs; assay type: functional, cell-based; settings: filed as partial agonist
Outline: as §1

[6] = biological target: T3, 5-hydroxytryptamine receptor 2C (Homo sapiens, UniProt P28335); test: Agonist activity at human 5-HT2C INI receptor expressed in human Flp-In-293 cells assessed as induction of calcium flux incubated for 1 hr by Fluo-4 direct dye based FLIPR assay; assay type: functional, cell-based
T3 sequence (P28335 whole entry): T2 sequence (whole entry)
Outline: (§2)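 Calcium flux in Flp-In-293 cells stably expressing the human 5-HT2C INI isoform, Fluo-4 Direct loading for 1 h at 37 °C. Drug dilutions identical to those in the parallel Tango assay, 300 s read at 1 read/s, normalized to % 5-HT. Triplicate, mean ± SEM (n = 3). Bias factors were calculated from change in relative activity, log(Emax/EC50).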

[7] = biological target: T3, 5-hydroxytryptamine receptor 2C; test: Agonist activity at human 5-HT2C INI receptor expressed in human HEK293 cells assessed as induction of beta-arrestin-2 recruitment incubated for 20 hrs by Tango assay; assay type: cell-based
Outline: (§3)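 Tango assay in HTLA cells (HEK line expressing TEV-fused β-arrestin-2 and tTA-driven luciferase) transfected with 5-HT2C INI–tTA fusion carrying a TEV site. Cells were stimulated with the same dilutions used for FLIPR, 20 h at 37 °C and 5% CO2, then lysed with Bright-Glo for 20 min at room temperature and read by luminescence. Data normalized to % 5-HT and fitted sigmoidally; n = 3 in triplicate. Bias from log(Emax/EC50).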

[8] = biological target: T2, 5-hydroxytryptamine receptor 2C (Homo sapiens); test: Agonist activity at human 5-HT2C INI receptor expressed in human Flp-In-293 cells assessed as induction of calcium flux incubated for 1 hr by Fluo-4 direct dye based FLIPR assay relative to 5-HT; assay type: functional, cell-based
Outline: as §2

[9] = biological target: T4, 5-hydroxytryptamine receptor 2A (Homo sapiens, UniProt P28223)
[10] = biological target: T4, 5-hydroxytryptamine receptor 2A; test: Agonist activity at human 5-HT2A receptor expressed in human Flp-In-293 cells assessed as induction of calcium flux incubated for 1 hr by Fluo-4 direct dye based FLIPR assay relative to 5-HT; assay type: functional, cell-based; settings: filed as agonist
[11] = biological target: T3, 5-hydroxytryptamine receptor 2C
[12] = biological target: T2, 5-hydroxytryptamine receptor 2C (Homo sapiens); test: Agonist activity at human 5-HT2C INI receptor expressed in human Flp-In-293 cells assessed as increase in [3H]myo-inositol accumulation at 1 uM after 5 mins; assay type: functional, cell-based; settings: filed as partial agonist
Outline: as §1

[13] = biological target: T2, 5-hydroxytryptamine receptor 2C (Homo sapiens); test: Induction of Gq-mediated receptor desensitization at human 5-HT2C INI receptor expressed in human Flp-In-293 cells assessed as reduction in Emax for additional 5-HT-stimulated calcium flux at <1 uM pre-incubated for 30 mins followed by drug wash out (3 times) by Fluo-4 direct dye based FLIPR assay; assay type: functional, cell-based; settings: dose microM <1, time 30.0 min
[14] = biological target: T2, 5-hydroxytryptamine receptor 2C (Homo sapiens); test: Agonist activity at human 5-HT2C INI receptor expressed in human Flp-In-293 cells assessed as increase in [3H]myo-inositol accumulation at 1 uM after 90 mins; assay type: functional, cell-based; settings: filed as partial agonist
Outline: as §1

[15] = biological target: T2, 5-hydroxytryptamine receptor 2C (Homo sapiens); test: Agonist activity at human 5-HT2C INI receptor expressed in human HEK293 cells assessed as induction of beta-arrestin-2 recruitment incubated for 20 hrs by Tango assay relative to 5HT; assay type: cell-based
Outline: as §3

[16] = biological target: T2, 5-hydroxytryptamine receptor 2C (Homo sapiens); test: Agonist activity at human 5-HT2C INI receptor expressed in human Flp-In-293 cells assessed as increase in [3H]myo-inositol accumulation at 1 uM measured up to 5 hrs; assay type: functional, cell-based; settings: filed as partial agonist, time hrs <=5
Outline: as §1

[17] = biological target: T2, 5-hydroxytryptamine receptor 2C (Homo sapiens); test: Bias factor, ratio of log(Emax/EC50) of lorcaserin to test compound for agonist activity at human 5-HT2C INI receptor expressed in human HEK293 cells assessed as induction of beta-arrestin-2 recruitment incubated for 20 hrs by Tango assay; assay type: cell-based
Outline: as §3

[18] = biological target: T2, 5-hydroxytryptamine receptor 2C (Homo sapiens); test: Agonist activity at human 5-HT2C INI receptor expressed in human HEK293 cells assessed as induction of beta-arrestin-2 recruitment by measuring log (Emax/EC50) incubated for 20 hrs by Tango assay relative to 5HT; assay type: cell-based
Outline: as §3

[19] = biological target: T2, 5-hydroxytryptamine receptor 2C (Homo sapiens); test: Bias factor, ratio of log(Emax/EC50) of lorcaserin to test compound for agonist activity at human 5-HT2C INI receptor expressed in human Flp-In-293 cells assessed as induction of calcium flux incubated for 1 hr by Fluo-4 direct dye based FLIPR assay; assay type: functional, cell-based
Outline: as §2

[20] = biological target: T2, 5-hydroxytryptamine receptor 2C (Homo sapiens); test: Agonist activity at human 5-HT2C INI receptor expressed in human Flp-In-293 cells assessed as induction of calcium flux by measuring log (Emax/EC50) incubated for 1 hr by Fluo-4 direct dye based FLIPR assay; assay type: functional, cell-based
Outline: as §2

T1 sequence (P41595 whole entry): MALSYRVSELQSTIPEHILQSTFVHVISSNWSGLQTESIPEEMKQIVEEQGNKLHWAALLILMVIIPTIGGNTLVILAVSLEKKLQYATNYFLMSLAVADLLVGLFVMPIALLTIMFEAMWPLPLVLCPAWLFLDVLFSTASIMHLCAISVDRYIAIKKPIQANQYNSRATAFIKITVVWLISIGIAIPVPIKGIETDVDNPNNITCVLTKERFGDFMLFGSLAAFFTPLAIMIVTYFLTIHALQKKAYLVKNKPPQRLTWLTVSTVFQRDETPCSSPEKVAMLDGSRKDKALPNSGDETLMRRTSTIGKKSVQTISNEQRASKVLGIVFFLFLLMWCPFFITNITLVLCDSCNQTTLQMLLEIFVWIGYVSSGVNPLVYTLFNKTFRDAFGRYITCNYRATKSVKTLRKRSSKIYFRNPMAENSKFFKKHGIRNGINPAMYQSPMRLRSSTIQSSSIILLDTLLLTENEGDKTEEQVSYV
T4 sequence (P28223 whole entry): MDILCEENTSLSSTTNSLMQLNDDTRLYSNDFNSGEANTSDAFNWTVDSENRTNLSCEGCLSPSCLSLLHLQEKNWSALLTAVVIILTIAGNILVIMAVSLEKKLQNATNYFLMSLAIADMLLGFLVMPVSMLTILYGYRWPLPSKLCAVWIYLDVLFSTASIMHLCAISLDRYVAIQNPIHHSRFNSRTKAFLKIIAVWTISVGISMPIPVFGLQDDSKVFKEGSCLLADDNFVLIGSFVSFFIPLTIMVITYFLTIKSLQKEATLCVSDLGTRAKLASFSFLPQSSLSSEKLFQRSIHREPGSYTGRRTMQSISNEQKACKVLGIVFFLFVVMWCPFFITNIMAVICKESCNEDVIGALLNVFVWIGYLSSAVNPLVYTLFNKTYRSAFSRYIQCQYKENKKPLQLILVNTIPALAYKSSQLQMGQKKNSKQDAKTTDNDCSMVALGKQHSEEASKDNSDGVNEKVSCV

NC[C@H]1C[C@@H]1c1c(OCCF)ccc2occc12
EC50 [1]: 46 nM
Activity [2]: Dose-dependent effect
Emax [3]: 103%
Emax [4]: 97%
Activity [5]: Active
EC50 [6]: 1.2 nM
EC50 ([7]; read-out: EC50): 25 nM
Emax ([8]; filed as partial agonist): 94%
EC50 [9]: 22 nM
Emax [10]: 98%
EC50 [11]: 0.603 nM and 0.59 nM
Activity [12]: Active
Activity [13]: inactive
Activity [14]: Active
Emax [15]: 28%
Activity [16]: Active

C[C@H](N)Cn1ccc2cc(F)c(Cl)cc21
Ratio [17]: 3.3
EC50 [6]: 2.2 nM
EC50 ([7]; read-out: EC50): 10 nM
EC50 ([7]; read-out: pEC50 (converted)): 10.7 nM
Emax ([8]; filed as agonist): 99%
log(ratio) [18]: 7.94
Ratio [19]: 0.3
log(ratio) [20]: 8.65
Emax ([15]; filed as agonist): 87%
